Fewer inactive variants are shown than the library holds.
B1: tRNA (parent)
chain: GUUCCGUUGGCGUAAUGGUAACGCGUCUCCCUCCUAAGGAGAAGACUGCGGGUUCGAGUCCCGUACGGAACG

Variants of: B1
Assay: yeast fitness relative to wild type (ratio to wild type); higher = fitter; tRNA-Arg(CCU), competitive growth, 37 C, YPD
Procedure, shortened: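 Amplicons of the tRNA-Arg(CCU) gene were sequenced, 100-nucleotide paired-end, from the start population and from each end population of a pooled yeast competition. The competition, in six parallel replicates, lasted 24 hours in YPD at 37°C. Fitness relative to wild type was calculated from changes in genotype frequencies. Genotypes had to have ≥ 100 starting reads, and estimates < 0.5 were set to 0.5.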

| Variant | yeast fitness |
| --- | --- |
| GUUCCGUUGGCGUAGUGGUAGCGCGUCUCCCUCCUAAGAAGAAGACUGCGGGUUCGAGUCCCGUACGGAACG [A15G A21G G39A] | 0.649 |
| GUUCCGUUGGCGUAGUGGUAACGCGUCUCCCUCCUCAGGAGAAGACUGCGGGUUCGAGUCCCGUACGGAACG [A15G A36C] | 0.515 |
| GUUCCGUUGGCGUAGUGGUAACGCGUCUCCCUCCUCAGGAGAAGACUGCGGGUUCGAGUCCCGUACCGAACG [A15G A36C G67C] | ≤ 0.5 |
| GUUCCGUUGGCGUAGUGGUAACGCGUCUCCCUCCUGGGGAGAAGACUGCGGGUUCGAGUCCCGUACGGAACG [A15G A36G A37G] | 0.624 |
| GUUCCGUUGGCGUAGUGGUAACGCGUCUCCCUCCUGAGGAGAAGACUGCGGGUUCUAGUCCUGUACGGAACG [A15G A36G G56U C62U] | ≤ 0.5 |
| GUUCCGUUGGCGUAGUGGUAACGCGUCUCCCUCCUUAGGAGAAGACUGCGGGUUCGAGACCCGUACGGAACG [A15G A36U U59A] | ≤ 0.5 |
| GUUCCGUUGGCGUAGUGGUAACGCGUCUCCCUCCUAUGGCGACGACUGCGGGUUCGAGUCCCGUACGGAACG [A15G A37U A40C A43C] | ≤ 0.5 |
| GUUCCGUUGGCGUAGUGGUAACGCGUCUCCCUCCUAAGGUGAAGACUGCGGGUUCGAGUCCCGUACGGAACG [A15G A40U] | 0.767 |
| GUUCCGUUGGCGUAGUGGUAACGCGUCUCCCUCCUAAGGAGCAGAAUGCGGGUUCGAGUCCCGUACGGAACG [A15G A42C C46A] | ≤ 0.5 |
| GUUCCGUUGGCGUAGUGGUAACGCGUCUCCCUCCUAAGGAGCAGACUGCGCGUUCGAGUCCCGUACCGAACG [A15G A42C G51C G67C] | ≤ 0.5 |
| GUUCCGUUGGCGUAGUGGUAACGCGUCUCCCUCCUAAGGAGCAGACUGCGGCUUCGAGUCCCGUACGGAACG [A15G A42C G52C] | ≤ 0.5 |
| GUUCCGUUGGCGUAGUGGUAACGCGUCUCCCUCCUAAGGAGGAGACUGCGGGUUCGAGUCUCGUACGGAACG [A15G A42G C61U] | 0.579 |
| GUUCCGUUGGCGUAGUGGUAACGCGUCUCCCUCCUAAGGAGUAGACUGCGGGUUCGAGUCCCGUACGGAACG [A15G A42U] | 0.971 |
| GUUCCGUUGGCGUAGUGGUAACGCGUCUCCCUCCUAAGGAGUAGACUGCGGGUUCGCGUCCCGUACGGAACG [A15G A42U A57C] | 0.532 |
| GUUCCGUUGGCGUAGUGGUAACGCGUCUCCCUCCUAAGGAGAUGACUGCGGGUUCGAGUGCCGUACGGAACG [A15G A43U C60G] | ≤ 0.5 |
| GUUCCGUUGGCGUAGUGGUAACGCGUCUCCCUCCUAAGGAGAAGUCUGCGGGUUCGAGUCCCGUACGGAACG [A15G A45U] | 0.987 |
| GUUCCGUUGGCGUAGUGGUAACGCGUCUCCCUCCUAAGGAGAAGUCUGCGGGUUCGAGUCCCGUACGGAUCG [A15G A45U A70U] | 0.692 |
| GUUCCGUUGGCGUAGUGGUAACGCGUCUCCCUCCUAAGGAGAAGACUGCGGGUUCGCGUCCCGUACGGAACG [A15G A57C] | 0.636 |
| GUUCCGUUGGCGUAGUGGUAACGCGUCUCCCUCCUAAGGAGAAGACUGCGGGUUCGGGUCCCGUACGGAACG [A15G A57G] | 0.899 |

| Variant | yeast fitness |
| --- | --- |
| GUUCCGUUGGCGUAGUGGUAACGCGUCUCCCUCCUAAGGAGAAGACUGCGGGUUCGUGUCCCGUUCGGAACG [A15G A57U A65U] | ≤ 0.5 |
| GUUCCGUUGGCGUAGUGGUAAGGCGUCUCCCUCCUAAGGAGAAGACUGCGGGUUCGAGUCCCGUACGGAACG [A15G C22G] | 0.893 |
| GUUCCGUUGGCGUAGUGGUAACGAGUCUCCCUCGUAAGGAGAAGACUGCGGGUUCGAGUCCCGUUCGGAACG [A15G C24A C34G A65U] | ≤ 0.5 |
| GUUCCGUUGGCGUAGUGGUAACGAGUCUCCCUCCUAAGGAGAAGAAUGCGGGUUCGAGUCCCGUACGGAACG [A15G C24A C46A] | 0.64 |
| GUUCCGUUGGCGUAGUGGUAACGAGUCUCCCUCCUAAGGAGAAGACUGCGGGUUCGAGUCCCGUAUGGAACG [A15G C24A C66U] | ≤ 0.5 |
| GUUCCGUUGGCGUAGUGGUAACGAGUCUCCCUCCUAAGGAGAAGACUGCGGGUUCGAGUCCCGCACGGAACG [A15G C24A U64C] | ≤ 0.5 |
| GUUCCGUUGGCGUAGUGGUAACGGGUCUCCGUCCUAAGGAGAAGACUGCAGGUUCGAGUCCCGUACGGAACG [A15G C24G C31G G50A] | ≤ 0.5 |
| GUUCCGUUGGCGUAGUGGUAACGGGUCUCCCUCCUAAGGAGAAGACUGUGGGUUCGAGUCCCGUACGGAACG [A15G C24G C49U] | 0.541 |
| GUUCCGUUGGCGUAGUGGUAACGGGUCACCCUCCUAAGGAGAAGACUGCGGCUUCGAGUCCCGUCCGGAACG [A15G C24G U28A G52C A65C] | ≤ 0.5 |
| GUUCCGUUGGCGUAGUGGUAACGCGUCUACCUCGUAAGGAGAAGACUGCGGGUUCGAGUCCCGUACGGAACG [A15G C29A C34G] | ≤ 0.5 |
| GUUCCGUUGGCGUAGUGGUAACGCGUCUACCUCCUAAGGAGAAGACUGCGGGUUCGACUCCCGUACGGAACG [A15G C29A G58C] | 0.503 |
| GUUCCGUUGGCGUAGUGGUAACGCGUCUACCUCCUAAGGAGAAGACGGCGGGUACGAAUCCCGUACGGAACG [A15G C29A U47G U54A G58A] | ≤ 0.5 |
| GUUCCGUUGGCGUAGUGGUAACGCGUCUGCCUCCUACGGAGUAGACUGCGGGUUCGGGUCCCGUACAGAACG [A15G C29G A37C A42U A57G G67A] | ≤ 0.5 |
| GUUCCGUUGGCGUAGUGGUAACGCGUCUGCGUCCUACGGAGAAGACUGCGGGUUCGAGUCCCGUAAGGAACG [A15G C29G C31G A37C C66A] | ≤ 0.5 |
| GUUCCGUUGGCGUAGUGGUAACGCGUCUGCCUACUAAGGAGAAGACUGCGGGUUCGAGUCCCGUACAGAACG [A15G C29G C33A G67A] | 0.569 |
| GUUCCGUUGGCGUAGUGGUAACGCGUCUUCCUCCUAAGGAGAAGACUGCGGGUUCGAGUCCCGUACGGAACG [A15G C29U] | 0.952 |
| GUUCCGUUGGCGUAGUGGUAACGCGUCUCACUCCUAAGGAGAAGACUGCGGGUUCGAGUCCGGUACGGAACG [A15G C30A C62G] | 0.634 |
| GUUCCGUUGGCGUAGUGGUAACGCGUCUCACUCCUAAGGAGAAGACUCCGGGUUCGAGUCCCGUACGGAACG [A15G C30A G48C] | ≤ 0.5 |
| GUUCCGUUGGCGUAGUGGUAACGCGUCUCGCUCCUAAGGAGCCGAGUGCGGGUUCGAGUCCCGUCCGGAACG [A15G C30G A42C A43C C46G A65C] | ≤ 0.5 |

Reference: the RNAGym collection of RNA variant scans (doi:10.1126/science.aae0568)
